# pIC50: −log10 of the molar value.
# Experiments:
# [1] = target: Somatostatin receptor type 1 (Homo sapiens, UniProt P30872); test: Inhibition of 125I-[Leu8,D-Trp22,Tyr25]SRIF-28 binding to human somatostatin receptor type 1
# Method in brief: (§1)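 Human sst1 or sst5 receptor stably expressed in CHO-K1 cells. 20 µm cryostat sections of cell membrane pellets were used for receptor autoradiography. IC50 (nM) came from competitive radioligand displacement. Values are mean ± SEM when N ≥ 3; otherwise mean with single values.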
# [2] = target: Somatostatin receptor type 3 (Homo sapiens, UniProt P32745); test: Inhibition of 125I-[Leu8,D-Trp22,Tyr25]SRIF-28 binding to human somatostatin receptor type 3
# Method in brief: (§2)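 Human sst2 or sst3 receptor stably expressed in CCL39 cells. 20 µm cryostat sections of cell membrane pellets were used for autoradiographic binding. IC50 (nM) came from competitive displacement. Values are mean ± SEM when N ≥ 3; otherwise mean with single values.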
# [3] = target: Somatostatin receptor type 4 (Homo sapiens, UniProt P31391); test: Inhibition of 125I-[Leu8,D-Trp22,Tyr25]SRIF-28 binding to human somatostatin receptor type 4
# [4] = target: Somatostatin receptor type 2 (Homo sapiens, UniProt P30874); test: Inhibition of 125I-[Leu8,D-Trp22,Tyr25]SRIF-28 binding to human somatostatin receptor type 2; method in brief: as §2
# [5] = target: Somatostatin receptor type 5 (Homo sapiens, UniProt P35346); test: Inhibition of 125I-[Leu8,D-Trp22,Tyr25]SRIF-28 binding to human somatostatin receptor type 5; method in brief: as §1
# Chain of Somatostatin receptor type 5 (P35346 whole entry): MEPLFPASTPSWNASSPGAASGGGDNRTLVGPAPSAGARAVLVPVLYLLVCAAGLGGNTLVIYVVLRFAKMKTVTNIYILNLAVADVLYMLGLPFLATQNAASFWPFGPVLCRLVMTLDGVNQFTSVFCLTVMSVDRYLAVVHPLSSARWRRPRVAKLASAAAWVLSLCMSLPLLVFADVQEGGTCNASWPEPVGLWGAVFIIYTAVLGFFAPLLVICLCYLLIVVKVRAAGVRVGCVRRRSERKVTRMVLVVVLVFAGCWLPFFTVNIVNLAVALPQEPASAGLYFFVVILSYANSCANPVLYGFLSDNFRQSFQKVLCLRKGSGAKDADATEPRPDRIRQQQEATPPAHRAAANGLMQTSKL
# Chain of Somatostatin receptor type 1 (P30872 whole entry): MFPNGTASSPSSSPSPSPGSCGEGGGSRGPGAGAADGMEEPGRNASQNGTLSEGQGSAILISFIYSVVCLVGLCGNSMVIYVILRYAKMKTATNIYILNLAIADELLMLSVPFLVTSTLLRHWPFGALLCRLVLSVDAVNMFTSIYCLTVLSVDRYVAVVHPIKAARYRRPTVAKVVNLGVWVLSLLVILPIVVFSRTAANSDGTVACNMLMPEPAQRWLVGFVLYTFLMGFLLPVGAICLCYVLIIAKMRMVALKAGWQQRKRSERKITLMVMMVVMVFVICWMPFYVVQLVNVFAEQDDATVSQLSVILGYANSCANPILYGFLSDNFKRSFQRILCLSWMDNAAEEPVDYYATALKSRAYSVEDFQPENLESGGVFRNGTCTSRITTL
# Chain of Somatostatin receptor type 3 (P32745 whole entry): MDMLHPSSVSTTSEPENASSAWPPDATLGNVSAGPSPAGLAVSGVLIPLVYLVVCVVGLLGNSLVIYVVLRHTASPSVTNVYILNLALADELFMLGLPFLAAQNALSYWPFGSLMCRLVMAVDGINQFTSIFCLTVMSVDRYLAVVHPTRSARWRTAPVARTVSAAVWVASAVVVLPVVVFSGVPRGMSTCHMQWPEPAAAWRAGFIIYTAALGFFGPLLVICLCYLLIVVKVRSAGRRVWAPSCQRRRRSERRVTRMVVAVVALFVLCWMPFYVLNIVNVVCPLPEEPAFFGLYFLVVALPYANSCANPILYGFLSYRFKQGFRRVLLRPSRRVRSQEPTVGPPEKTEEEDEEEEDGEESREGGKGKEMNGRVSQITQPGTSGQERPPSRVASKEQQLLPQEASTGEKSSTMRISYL
# Chain of Somatostatin receptor type 2 (P30874 whole entry): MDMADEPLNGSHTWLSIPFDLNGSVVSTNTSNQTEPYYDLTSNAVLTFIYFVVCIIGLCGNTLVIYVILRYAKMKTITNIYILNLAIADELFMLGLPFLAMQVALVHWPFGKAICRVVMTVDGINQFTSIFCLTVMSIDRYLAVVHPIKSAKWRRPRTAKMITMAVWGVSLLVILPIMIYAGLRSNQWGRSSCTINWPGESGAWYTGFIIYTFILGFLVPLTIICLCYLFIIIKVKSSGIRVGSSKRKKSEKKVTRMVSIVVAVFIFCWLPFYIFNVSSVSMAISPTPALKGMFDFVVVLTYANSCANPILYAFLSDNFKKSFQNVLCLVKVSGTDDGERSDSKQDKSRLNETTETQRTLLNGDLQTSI
# Chain of Somatostatin receptor type 4 (P31391 whole entry): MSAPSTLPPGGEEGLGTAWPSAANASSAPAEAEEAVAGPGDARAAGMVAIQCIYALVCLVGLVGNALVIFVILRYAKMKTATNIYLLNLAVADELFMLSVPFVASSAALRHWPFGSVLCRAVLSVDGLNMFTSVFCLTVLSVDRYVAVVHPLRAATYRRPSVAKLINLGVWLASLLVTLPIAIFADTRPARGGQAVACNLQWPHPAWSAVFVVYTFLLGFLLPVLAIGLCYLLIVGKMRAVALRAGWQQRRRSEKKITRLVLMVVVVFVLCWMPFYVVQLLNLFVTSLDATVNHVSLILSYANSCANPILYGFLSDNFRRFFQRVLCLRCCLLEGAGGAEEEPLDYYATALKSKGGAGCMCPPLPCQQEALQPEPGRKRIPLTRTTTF
Compound,pIC50 [1],pIC50 [2],pIC50 [3],pIC50 [4],pIC50 [5]
CC(C)NCc1ccc(C[C@@H]2NC(=O)[C@@H](Cc3c[nH]c4ccccc34)NC(=O)[C@H](Cc3ccccc3)NC(=O)[C@@H]3CCC(=O)NCCCC[C@H](NC(=O)[C@H]([C@@H](C)O)NC2=O)C(=O)N[C@@H]([C@@H](C)O)C(=O)N[C@@H](CO)C(=O)N[C@H](C(=O)O)CSSC[C@H](NC(=O)[C@@H](N)Cc2ccc(O)cc2)C(=O)N[C@@H](CCCCN)C(=O)N3)cc1,< 6.00,< 6.00,< 6.00,< 6.00,< 6.00
C[C@@H](O)[C@@H]1NC(=O)[C@H](CCCCN)NC(=O)[C@@H](Cc2c[nH]c3ccccc23)NC(=O)[C@H](Cc2ccccc2)NC(=O)[C@H](Cc2ccccc2)NC(=O)[C@H](CCCCN)NC(=O)[C@@H](N)CSSC[C@@H](C(=O)O)NC(=O)[C@H](Cc2ccccc2)NC1=O,8.28,7.41,9.22,7.82,7.89
CC(C)NCc1ccc(C[C@@H]2NC(=O)[C@@H](Cc3c[nH]c4ccccc34)NC(=O)[C@@H]3CCC(=O)NCCCC[C@H](NC(=O)[C@H](Cc4ccccc4)NC(=O)[C@H]([C@@H](C)O)NC2=O)C(=O)N[C@@H](CO)C(=O)N[C@H](C(N)=O)CSSC[C@H](NC(=O)[C@@H](N)Cc2ccc(O)cc2)C(=O)N[C@@H](CCCCN)C(=O)N[C@@H](Cc2ccccc2)C(=O)N3)cc1,6.74,< 6.00,< 6.00,< 6.00,< 6.00
CC(C)NCc1ccc(C[C@@H]2NC(=O)[C@@H](Cc3c[nH]c4ccccc34)NC(=O)[C@H](Cc3ccccc3)NC(=O)[C@@H]3CC(=O)NC[C@H](NC(=O)[C@H](Cc4ccccc4)NC(=O)[C@H]([C@@H](C)O)NC2=O)C(=O)N[C@@H](CO)C(=O)N[C@H](C(=O)O)CSSC[C@H](NC(=O)[C@@H](N)Cc2ccc(O)cc2)C(=O)N[C@@H](CCCCN)C(=O)N3)cc1,< 6.00,< 6.00,< 6.00,< 6.00,< 6.00
CC(C)NCc1ccc(C[C@@H]2NC(=O)[C@@H](Cc3c[nH]c4ccccc34)NC(=O)[C@H](Cc3ccccc3)NC(=O)[C@@H]3CCC(=O)NCC[C@H](NC(=O)[C@H](Cc4ccccc4)NC(=O)[C@H]([C@@H](C)O)NC2=O)C(=O)N[C@@H](CO)C(=O)N[C@H](C(=O)O)CSSC[C@H](NC(=O)[C@@H](N)Cc2ccc(O)cc2)C(=O)N[C@@H](CCCCN)C(=O)N3)cc1,6.98,< 6.00,< 6.00,< 6.00,< 6.00
CC(C)NCc1ccc(C[C@H]2C(=O)N[C@@H]([C@@H](C)O)C(=O)N[C@@H](Cc3ccc(O)c(I)c3)C(=O)N[C@H]3CCCCCCNC(=O)CC[C@H](NC(=O)[C@H](Cc4ccccc4)NC(=O)[C@H](CCCCN)NC(=O)[C@@H](N)CSSC[C@@H](C(=O)O)NC(=O)[C@H](CO)NC3=O)C(=O)N[C@H](Cc3c[nH]c4ccccc34)C(=O)N2C)cc1,7.34,< 6.00,6.21,< 6.00,< 6.00
C[C@@H](O)[C@@H]1NC(=O)[C@H](CCCCN)NC(=O)[C@@H](Cc2c[nH]c3ccccc23)NC(=O)[C@H](Cc2ccccc2)NC(=O)[C@H](Cc2ccccc2)NC(=O)[C@H](CC(N)=O)NC(=O)[C@@H](N)CSSC[C@@H](C(=O)O)NC(=O)[C@H](Cc2ccccc2)NC1=O,7.23,6.72,8.92,7.02,7.51
C[C@@H](O)[C@@H]1NC(=O)[C@H](CCCCN)NC(=O)[C@@H](Cc2c[nH]c3ccccc23)NC(=O)[C@H](Cc2ccccc2)NC(=O)[C@@H](N)CSSC[C@@H](C(=O)O)NC(=O)[C@H](Cc2ccccc2)NC1=O,< 6.00,< 6.00,6.64,6.27,< 6.00
C[C@@H](O)[C@@H]1NC(=O)[C@H](CCCCN)NC(=O)[C@@H](Cc2c[nH]c3ccccc23)NC(=O)[C@H](Cc2ccccc2)NC(=O)[C@H](Cc2ccccc2)NC(=O)[C@@H](N)CSSC[C@@H](C(=O)O)NC1=O,< 6.00,< 6.00,< 6.00,6.22,< 6.00
C[C@@H](O)[C@@H]1NC(=O)[C@H](Cc2ccccc2)NC(=O)[C@H]([C@@H](C)O)NC(=O)[C@H](CCCCN)NC(=O)[C@@H](Cc2c[nH]c3ccccc23)NC(=O)[C@H](Cc2ccccc2)NC(=O)[C@H](Cc2ccccc2)NC(=O)[C@@H](N)CSSC[C@@H](C(=O)O)NC1=O,6.71,7.28,9.00,8.72,7.37
CC(C)NCc1ccc(C[C@H]2C(=O)N[C@@H]([C@@H](C)O)C(=O)N[C@@H](Cc3ccc(O)c(I)c3)C(=O)N[C@H]3CCCCNC(=O)CC[C@H](NC(=O)[C@H](Cc4ccccc4)NC(=O)[C@H](CCCCN)NC(=O)[C@@H](N)CSSC[C@@H](C(=O)O)NC(=O)[C@H](CO)NC3=O)C(=O)N[C@H](Cc3c[nH]c4ccccc34)C(=O)N2C)cc1,7.85,6.60,< 6.00,< 6.00,< 6.00
CC(C)NCc1ccc(C[C@@H]2NC(=O)[C@@H](Cc3c[nH]c4ccccc34)NC(=O)[C@@H]3CCC(=O)NCCCC[C@H](NC(=O)[C@H](Cc4ccc(O)cc4)NC(=O)[C@H]([C@@H](C)O)NC2=O)C(=O)N[C@@H](CO)C(=O)N[C@H](C(N)=O)CSSC[C@H](N)C(=O)N[C@@H](CCCCN)C(=O)N[C@@H](Cc2ccccc2)C(=O)N3)cc1,7.74,< 6.00,< 6.00,< 6.00,< 6.00
C[C@@H](O)[C@@H]1NC(=O)[C@H](Cc2ccccc2)NC(=O)[C@H]([C@@H](C)O)NC(=O)[C@H](CCCCN)NC(=O)[C@@H](Cc2c[nH]c3ccccc23)NC(=O)[C@H](Cc2ccccc2)NC(=O)[C@H](Cc2ccccc2)NC(=O)[C@H](CC(N)=O)NC(=O)[C@@H](N)CSSC[C@@H](C(=O)O)NC1=O,6.95,7.96,8.85,8.30,8.02
CC(C)NCc1ccc(C[C@@H]2NC(=O)[C@@H](Cc3c[nH]c4ccccc34)NC(=O)[C@H](Cc3ccccc3)NC(=O)[C@@H]3CCC(=O)NCC[C@H](NC(=O)[C@H]([C@@H](C)O)NC2=O)C(=O)N[C@@H]([C@@H](C)O)C(=O)N[C@@H](CO)C(=O)N[C@H](C(=O)O)CSSC[C@H](NC(=O)[C@@H](N)Cc2ccc(O)cc2)C(=O)N[C@@H](CCCCN)C(=O)N3)cc1,6.22,< 6.00,< 6.00,< 6.00,< 6.00
CC(C)NCc1ccc(C[C@H]2C(=O)N[C@@H]([C@@H](C)O)C(=O)N[C@@H](Cc3ccc(O)c(I)c3)C(=O)N[C@@H]3CCCCCCNC(=O)CC[C@H](NC(=O)[C@H](Cc4ccccc4)NC(=O)[C@H](CCCCN)NC(=O)[C@@H](N)CSSC[C@@H](C(=O)O)NC(=O)[C@H](CO)NC3=O)C(=O)N[C@H](Cc3c[nH]c4ccccc34)C(=O)N2C)cc1,6.21,< 6.00,6.67,< 6.00,< 6.00
CC(C)NCc1ccc(C[C@@H]2NC(=O)[C@@H](Cc3c[nH]c4ccccc34)NC(=O)[C@@H](NC(=O)[C@@H](N)Cc3ccccc3)CCC(=O)NCCCC[C@@H](C(=O)N[C@@H](CO)C(=O)O)NC(=O)[C@H](Cc3ccccc3)NC(=O)[C@H]([C@@H](C)O)NC2=O)cc1,< 6.00,< 6.00,< 6.00,< 6.00,< 6.00
C[C@@H](O)[C@@H]1NC(=O)[C@H](Cc2ccccc2)NC(=O)[C@H]([C@@H](C)O)NC(=O)[C@H](CCCCN)NC(=O)[C@@H](Cc2c[nH]c3ccccc23)NC(=O)[C@H](Cc2ccccc2)NC(=O)[C@H](Cc2ccccc2)NC(=O)[C@@H](N)CSSC[C@@H](C(=O)O)NC(=O)[C@H](CO)NC1=O,7.10,6.65,8.48,7.55,8.07
CC(C)NCc1ccc(C[C@@H]2NC(=O)[C@@H](Cc3c[nH]c4ccccc34)NC(=O)[C@H](Cc3ccccc3)NC(=O)[C@H]3CCC(=O)NCC[C@@H](NC(=O)[C@H]([C@@H](C)O)NC2=O)C(=O)N[C@@H]([C@@H](C)O)C(=O)N[C@@H](CO)C(=O)N[C@H](C(=O)O)CSSC[C@H](NC(=O)[C@@H](N)Cc2ccc(O)cc2)C(=O)N[C@@H](CCCCN)C(=O)N3)cc1,< 6.00,< 6.00,< 6.00,< 6.00,< 6.00
NCCCC[C@@H]1NC(=O)[C@@H](Cc2c[nH]c3ccccc23)NC(=O)[C@H](Cc2ccccc2)NC(=O)[C@H](Cc2ccccc2)NC(=O)[C@@H](N)CSSC[C@@H](C(=O)O)NC(=O)[C@H](Cc2ccccc2)NC1=O,< 6.00,6.04,6.10,< 6.00,< 6.00
CC(C)NCc1ccc(C[C@@H]2NC(=O)[C@@H](Cc3c[nH]c4ccccc34)NC(=O)[C@H](Cc3ccccc3)NC(=O)[C@@H]3CCC(=O)NCCCC[C@H](NC(=O)[C@H](Cc4ccccc4)NC(=O)[C@H]([C@@H](C)O)NC2=O)C(=O)N[C@@H](CO)C(=O)N[C@H](C(=O)O)CSSC[C@H](NC(=O)[C@@H](N)Cc2ccc(O)cc2)C(=O)N[C@@H](CCCCN)C(=O)N3)cc1,6.68,< 6.00,< 6.00,< 6.00,< 6.00

# Source: ChEMBL document CHEMBL1141179 (J Med Chem, 2005)
